≈ marks a conversion by molar mass, not a printed value. Calls of active or inactive are those of the source. The rule behind the calls is not given here.
Assays:
[1] = test system: Caco-2; assay: Induction of necrosis in human Caco2 cells at 20 uM after 48 hrs by Hoechst 33258/propidium iodide staining based phase contrast microscopic analysis; assay type: functional
Summary of the method: (§1)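 Cells in 48-well plates treated with 0.5, 10, 20 or 40 µM for 24 and 48 h. Values are read at 48 h, 20 µM for test agents and 0.5 µM for controls. Staining is Hoechst 33258/propidium iodide double staining with fluorescence microscopy. Blue nuclei are viable or early-to-mid apoptotic, and pink nuclei are late apoptotic or necrotic. Apoptosis and necrosis are scored from chromatin condensation as % of cells. Cells are grown at 37 °C in 5% CO2 in RPMI, DMEM or McCoy's 5A with 10–15% heat-inactivated FCS.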

[2] = test system: Bacillus subtilis; assay: Antimicrobial activity against Bacillus subtilis ATCC 6633 for 24 hrs by microdillution method; assay type: functional
Summary of the method: (§2)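 Broth microdilution. Compound is dissolved in DMSO (2 mg/mL) and diluted in Mueller Hinton broth as two-fold serial dilutions from 256 to 0.125 µg/mL. Bacteria are pre-grown in nutrient broth at 30 °C, and the final inoculum is about 10^6 cfu/mL. Tests are incubated 37 °C for 24 h. MIC is the lowest concentration giving complete inhibition. Streptomycin is the positive control.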

[3] = test system: Cyberlindnera jadinii; assay: Antimicrobial activity against Candida utilis ATCC 9950 assessed as zone of inhibition at 30 uL for 24 hrs at 30 degC by disk diffusion test; assay type: functional, organism-based
Summary of the method: (§3)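 Agar well diffusion on Mueller Hinton agar seeded with 0.1 mL broth culture (18–24 h), adjusted to 0.5 McFarland (about 1×10^8 bacteria or 1×10^6 yeast cells/mL). A 6 mm well is filled with 30 µL of compound from a fresh 1000 µg/mL DMSO stock. Plates are held at 30 °C for 24 h and inhibition zone diameter is read in mm.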

[4] = test system: Bacillus subtilis; assay: Antimicrobial activity against Bacillus subtilis ATCC 6633 assessed as zone of inhibition at 30 uL for 24 hrs at 30 degC by disk diffusion test; assay type: functional; summary of the method: as §3
[5] = test system: Staphylococcus epidermidis; assay: Antimicrobial activity against Staphylococcus epidermidis ATCC 12228 assessed as zone of inhibition at 30 uL for 24 hrs at 37 degC by disk diffusion test; assay type: functional, organism-based
Summary of the method: (§4)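 Compound (30 µL of a fresh 1000 µg/mL DMSO stock) goes into a 6 mm well cut in Mueller Hinton agar inoculated with 0.1 mL broth culture adjusted to 0.5 McFarland (about 1×10^8 cells/mL). Plates are incubated 24 h at 37 °C, then zone of inhibition diameter is measured in mm.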

[6] = test system: Candida tropicalis; assay: Antimicrobial activity against Candida tropicalis assessed as zone of inhibition at 30 uL for 24 hrs at 30 degC by disk diffusion test; assay type: functional, organism-based; summary of the method: as §3
[7] = test system: Bacillus cereus; assay: Antimicrobial activity against Bacillus cereus ATCC 11778 for 24 hrs by microdillution method; assay type: functional; summary of the method: as §2
[8] = test system: Micrococcus luteus; assay: Antimicrobial activity against Micrococcus luteus ATCC 9341 assessed as zone of inhibition at 30 uL for 24 hrs at 30 degC by disk diffusion test; assay type: functional, organism-based; summary of the method: as §3
[9] = test system: Candida albicans; assay: Antimicrobial activity against Candida albicans ATCC 10231 assessed as zone of inhibition at 30 uL for 24 hrs at 30 degC by disk diffusion test; assay type: functional, organism-based; summary of the method: as §3
[10] = test system: HeLa; assay: Induction of necrosis in human HeLa cells at 20 uM after 48 hrs by Hoechst 33258/propidium iodide staining based phase contrast microscopic analysis; assay type: functional; summary of the method: as §1
[11] = test system: Proteus vulgaris; assay: Antimicrobial activity against Proteus vulgaris ATCC 33420 assessed as zone of inhibition at 30 uL for 24 hrs at 37 degC by disk diffusion test; assay type: functional, organism-based; summary of the method: as §4
[12] = test system: MCF7; assay: Antiproliferative activity against human MCF7 cells after 24 and 72 hrs by MTT assay; assay type: functional, cell-based
Summary of the method: (§5)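 ATCC human cell lines are kept in RPMI, DMEM or McCoy's 5A with 10–15% heat-inactivated FCS at 37 °C and 5% CO2. They are seeded at 1×10^4–1×10^5 cells/mL in 48-well plates and exposed to 0.5, 10, 20 or 40 µM. Viability is read by MTT (590 nm) at 24 and 72 h. Growth is expressed relative to untreated cells and IC50 is fitted, in triplicate.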

[13] = test system: Saccharomyces cerevisiae; assay: Antimicrobial activity against Saccharomyces cerevisiae ATCC 9763 assessed as zone of inhibition at 30 uL for 24 hrs at 30 degC by disk diffusion test; assay type: functional, organism-based; summary of the method: as §3
[14] = test system: Bacillus cereus; assay: Antimicrobial activity against Bacillus cereus ATCC 11778 assessed as zone of inhibition at 30 uL for 24 hrs at 30 degC by disk diffusion test; assay type: functional; summary of the method: as §3
[15] = test system: MCF7; assay: Induction of apoptosis in human MCF7 cells at 20 uM after 48 hrs by Hoechst 33258/propidium iodide staining based phase contrast microscopic analysis; assay type: functional; summary of the method: as §1
[16] = test system: HL-60; assay: Antiproliferative activity against human HL60 cells after 24 and 72 hrs by MTT assay; assay type: functional, cell-based; summary of the method: as §5
[17] = test system: Salmonella typhimurium; assay: Antimicrobial activity against Salmonella typhimurium ATCC 14028 assessed as zone of inhibition at 30 uL for 24 hrs at 37 degC by disk diffusion test; assay type: functional, organism-based; conditions: Salmonella enterica subsp. enterica serovar Typhimurium; summary of the method: as §4
[18] = test system: Caco-2; assay: Antiproliferative activity against human Caco2 cells after 24 and 72 hrs by MTT assay; assay type: functional, cell-based; summary of the method: as §5
[19] = test system: Bacillus thuringiensis; assay: Antimicrobial activity against Bacillus thuringiensis for 24 hrs by microdillution method; assay type: functional; summary of the method: as §2
[20] = test system: HT-29; assay: Induction of necrosis in human HT-29 cells at 20 uM after 48 hrs by Hoechst 33258/propidium iodide staining based phase contrast microscopic analysis; assay type: functional; summary of the method: as §1
[21] = Antiproliferative activity against human Saos2 cells after 24 and 72 hrs by MTT assay; assay type: functional, cell-based; conditions: SAOS-2; summary of the method: as §5
[22] = test system: HeLa; assay: Antiproliferative activity against human HeLa cells after 24 and 72 hrs by MTT assay; assay type: functional, cell-based; summary of the method: as §5
[23] = test system: SAOS-2; assay: Induction of necrosis in human Saos2 cells at 20 uM after 48 hrs by Hoechst 33258/propidium iodide staining based […] microscopic analysis; assay type: functional; summary of the method: as §1
[24] = test system: Escherichia coli; assay: Antimicrobial activity against Escherichia coli ATCC 25922 assessed as zone of inhibition at 30 uL for 24 hrs at 37 degC by disk diffusion test; assay type: functional, organism-based; summary of the method: as §4
[25] = test system: HT-29; assay: Antiproliferative activity against human HT-29 cells after 24 and 72 hrs by MTT assay; assay type: functional, cell-based; summary of the method: as §5
[26] = test system: Caco-2; assay: Induction of apoptosis in human Caco2 cells at 20 uM after 48 hrs by Hoechst 33258/propidium iodide staining based phase contrast microscopic analysis; assay type: functional; summary of the method: as §1
[27] = test system: Staphylococcus aureus; assay: Antimicrobial activity against Staphylococcus aureus ATCC 25923 assessed as zone of inhibition at 30 uL for 24 hrs at 37 degC by disk diffusion test; assay type: functional, organism-based; summary of the method: as §4
[28] = test system: MCF7; assay: Induction of necrosis in human MCF7 cells at 20 uM after 48 hrs by Hoechst 33258/propidium iodide staining based phase contrast microscopic analysis; assay type: functional; summary of the method: as §1
[29] = test system: Enterococcus faecalis; assay: Antimicrobial activity against Enterococcus faecalis ATCC 29212 assessed as zone of inhibition at 30 uL for 24 hrs at 37 degC by disk diffusion test; assay type: functional, organism-based; summary of the method: as §4
[30] = test system: Klebsiella pneumoniae; assay: Antimicrobial activity against Klebsiella pneumoniae ATCC 13882 assessed as zone of inhibition at 30 uL for 24 hrs at 37 degC by disk diffusion test; assay type: functional, organism-based; summary of the method: as §4
[31] = test system: Nakaseomyces glabratus; assay: Antimicrobial activity against Candida glabrata assessed as zone of inhibition at 30 uL for 24 hrs at 30 degC by disk diffusion test; assay type: functional, organism-based; summary of the method: as §3
[32] = test system: Pseudomonas aeruginosa; assay: Antimicrobial activity against Pseudomonas aeruginosa ATCC 35032 assessed as zone of inhibition at 30 uL for 24 hrs at 37 degC by disk diffusion test; assay type: functional, organism-based; summary of the method: as §4
[33] = test system: HL-60; assay: Induction of apoptosis in human HL60 cells at 20 uM after 48 hrs by Hoechst 33258/propidium iodide staining based phase contrast microscopic analysis; assay type: functional; summary of the method: as §1
[34] = test system: HT-29; assay: Induction of apoptosis in human HT-29 cells at 20 uM after 48 hrs by Hoechst 33258/propidium iodide staining based phase contrast microscopic analysis; assay type: functional; summary of the method: as §1
[35] = test system: SAOS-2; assay: Induction of apoptosis in human Saos2 cells at 20 uM after 48 hrs by Hoechst 33258/propidium iodide staining based phase contrast microscopic analysis; assay type: functional; summary of the method: as §1
[36] = test system: Bacillus thuringiensis; assay: Antimicrobial activity against Bacillus thuringiensis assessed as zone of inhibition at 30 uL for 24 hrs at 30 degC by disk diffusion test; assay type: functional; summary of the method: as §3
[37] = test system: HL-60; assay: Induction of necrosis in human HL60 cells at 20 uM after 48 hrs by Hoechst 33258/propidium iodide staining based phase contrast microscopic analysis; assay type: functional; summary of the method: as §1
[38] = test system: HeLa; assay: Induction of apoptosis in human HeLa cells at 20 uM after 48 hrs by Hoechst 33258/propidium iodide staining based phase contrast microscopic analysis; assay type: functional; summary of the method: as §1

SMILES | Activity [1] [%] | diameter of the inhibition zone (DIZ) [3] | diameter of the inhibition zone (DIZ) [4] | diameter of the inhibition zone (DIZ) [5] | diameter of the inhibition zone (DIZ) [6] | diameter of the inhibition zone (DIZ) [8] | diameter of the inhibition zone (DIZ) [9] | Activity [10] [%] | diameter of the inhibition zone (DIZ) [11] | IC50 [12] [µM] | diameter of the inhibition zone (DIZ) [13] | diameter of the inhibition zone (DIZ) [14] | Activity [15] [%] | IC50 [16] [µM] | diameter of the inhibition zone (DIZ) [17] | IC50 [18] [µM] | MIC [19] | Activity [20] [%] | IC50 [21] [µM] | IC50 [22] [µM] | other results
CC1(C)CC[C@]2(C(=O)O)CC[C@]3(C)C(=CC[C@@H]4[C@@]5(C)CC[C@H](O)[C@@](C)(C=O)[C@@H]5CC[C@]43C)[C@@H]2C1 | 0 | inactive | 13 mm | inactive | inactive | inactive | inactive | 0 | inactive | 9.02 | inactive | 13 mm | 30 | 10.4 | inactive | 16.7 | 32 µg/mL (≈ 68 µM) | 2 | 7.85 | 22.5 | MIC ([2]; ATCC 6633, 24 h): 32 µg/mL (≈ 68 µM); MIC ([7]; ATCC 11778, 24 h): 32 µg/mL (≈ 68 µM); Activity [23]: 2%; diameter of the inhibition zone (DIZ) [24]: inactive; IC50 [25]: 11.9 µM; Activity [26]: 20%; diameter of the inhibition zone (DIZ) [27]: inactive; Activity [28]: 4%; diameter of the inhibition zone (DIZ) [29]: inactive; diameter of the inhibition zone (DIZ) [30]: inactive; diameter of the inhibition zone (DIZ) [31]: inactive; diameter of the inhibition zone (DIZ) [32]: inactive; Activity [33]: 33%; Activity [34]: 21%; Activity [35]: 36%; diameter of the inhibition zone (DIZ) [36]: 13 mm; Activity [37]: 4%; Activity [38]: 29%
CC1(C)CC[C@]2(C(=O)OCc3ccccc3)CC[C@]3(C)C(=CC[C@@H]4[C@@]5(C)CC[C@H](O)[C@@](C)(/C=N/NC(N)=S)[C@@H]5CC[C@]43C)[C@@H]2C1 | 48 | inactive | inactive | inactive | inactive | inactive | inactive | 55 | inactive | 6.05 | inactive | inactive | 4 | 6.21 | inactive | 36.5 | inactive | 32 | 6.97 | 23.6 | MIC [2]: inactive; MIC [7]: inactive; Activity [23]: 41%; diameter of the inhibition zone (DIZ) [24]: inactive; IC50 [25]: 15 µM; Activity [26]: 4%; diameter of the inhibition zone (DIZ) [27]: inactive; Activity [28]: 63%; diameter of the inhibition zone (DIZ) [29]: inactive; diameter of the inhibition zone (DIZ) [30]: inactive; diameter of the inhibition zone (DIZ) [31]: inactive; diameter of the inhibition zone (DIZ) [32]: inactive; Activity [33]: 2%; Activity [34]: 2%; Activity [35]: 5%; diameter of the inhibition zone (DIZ) [36]: inactive; Activity [37]: 64%; Activity [38]: 5%

— ChEMBL document CHEMBL3297654, “Synthesis, antimicrobial and cytotoxic activities, and structure-activity relationships of gypsogenin derivatives against human cancer cells” (Eur J Med Chem, 2014)
